Results published in ChEMBL document CHEMBL2406946 (Bioorg Med Chem, 2013).
pIC50: −log10 of the molar value.

Assays:
[1] = target: Aldo-keto reductase family 1 member B1 (Bos taurus, UniProt P16116); test: Inhibition of bovine lens aldose reductase using DL-glyceraldehyde as substrate assessed as NADPH oxidation measured for 10 mins by spectrophotometric analysis
Outline: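 Aldose reductase isolated from bovine lens (enzyme at 750 µg/mL protein) in 50 mM PBS pH 6.2 with β-mercaptoethanol, Li2SO4 and NADPH, compounds across a 0.1–10 range. Reaction started with DL-glyceraldehyde. Fall in NADPH absorbance at 340 nm followed for 10 min.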

[2] = Induction of nitric oxide release at 10^-4 M after 1 hr by Griess assay in presence of L-cysteine relative to control; assay type: physicochemical; conditions: 100 µM
Outline: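 Thiol-triggered NO release: compounds at final 10^-4 M incubated 1 h at 37 °C with L-cysteine. 1 mL of mixture treated with Griess reagent (sulfanilamide, N-naphthylethylenediamine dihydrochloride, phosphoric acid), held 10 min at room temperature, absorbance read at 540 nm. Percent NO released relative to a theoretical maximum of 1 mol NO/mol compound. Sodium nitroprusside served as positive control.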

[3] = target: Aldo-keto reductase family 1 member B1 (Bos taurus) (UniProt P16116); test: Ratio of quercetin IC50 to compound iC50 for bovine lens aldose reductase
[4] = target: Aldo-keto reductase family 1 member B1 (Bos taurus) (UniProt P16116); test: Ratio of 4-(5-hydroxy-4-oxo-2-phenyl-4H-chromen-7-yloxy)butyl nitrate IC50 to compound IC50 for bovine lens aldose reductase

Row | SMILES | pIC50 [1] | Activity [2] [%] | Ratio IC50 [3] | Ratio IC50 [4]
1 | O=c1cc(-c2ccc(O)c(O)c2)oc2cc(O)cc(O)c12 [LUTEOLIN] | 6.12 | – | – | –
2 | CCOC(=O)COc1cc(O)c2c(=O)cc(-c3ccc4c(c3)OCCO4)oc2c1 | 6.30 | – | – | –
3 | CCOc1cc(O)c2c(=O)cc(-c3ccc(O)c(O)c3)oc2c1 | 6.22 | – | – | –
4 | CCCCCCOc1cc(O)c2c(=O)cc(-c3ccc(O)c(O)c3)oc2c1 | 5.74 | – | – | –
5 | O=C(COc1cc(O)c2c(=O)cc(-c3ccc4c(c3)OCCO4)oc2c1)OCCCCO[N+](=O)[O-] | 6.31 | 1.351 | – | –
6 | CCOc1cc(O)c2c(=O)cc(-c3ccc4c(c3)OCCO4)oc2c1 | 5.93 | – | – | –
7 | CCCCOc1cc(O)c2c(=O)cc(-c3ccc4c(c3)OCCO4)oc2c1 | 5.90 | – | – | –
8 | CCCCCCOC(=O)COc1cc(O)c2c(=O)cc(-c3ccc4c(c3)OCCO4)oc2c1 | 5.55 | – | – | –
9 | CCCCOc1cc(O)c2c(=O)cc(-c3ccc(O)c(O)c3)oc2c1 | 6.11 | – | – | –
10 | O=c1cc(-c2ccc(O)c(O)c2)oc2cc(OCCCCCCO[N+](=O)[O-])cc(O)c12 | 6.31 | 4.637 | – | –
11 | CCCCOC(=O)COc1cc(O)c2c(=O)cc(-c3ccc4c(c3)OCCO4)oc2c1 | 6.28 | – | – | –
12 | O=c1cc(-c2ccc3c(c2)OCCO3)oc2cc(OCCO[N+](=O)[O-])cc(O)c12 | 7.00 | 2.111 | 28.5 | –
13 | O=C(COc1cc(O)c2c(=O)cc(-c3ccc4c(c3)OCCO4)oc2c1)OCCCCCCO[N+](=O)[O-] | 5.89 | 1.14 | – | –
14 | O=c1cc(-c2ccc(O)c(O)c2)oc2cc(OCCO[N+](=O)[O-])cc(O)c12 | 6.77 | 1.07 | – | –
15 | O=C(COc1cc(O)c2c(=O)cc(-c3ccc4c(c3)OCCO4)oc2c1)OCCO[N+](=O)[O-] | 6.35 | 1.018 | – | –
16 | CCCCCCOc1cc(O)c2c(=O)cc(-c3ccc4c(c3)OCCO4)oc2c1 | 5.77 | – | – | –
17 | O=c1cc(-c2ccc(O)c(O)c2)oc2cc(OCCCCO[N+](=O)[O-])cc(O)c12 | 6.33 | 2.345 | – | –
18 | O=c1cc(-c2ccc3c(c2)OCCO3)oc2cc(OCCCCO[N+](=O)[O-])cc(O)c12 | 6.90 | 2.813 | – | 2.3
19 | O=c1cc(-c2ccc3c(c2)OCCO3)oc2cc(OCCCCCCO[N+](=O)[O-])cc(O)c12 | 6.35 | 1.328 | – | –
